We go through three molecules from ChEMBL document CHEMBL3526143, “Pulmonary metabolism of resveratrol: in vitro and in vivo evidence” (Drug Metab Dispos, 2013).

Molecules are shown by their SMILES. pKi: −log10 of the molar value. Bounds are passed on as bounds.

What is called pKi is the Ki on a negative log10 scale, so that one unit is a factor of ten. Lower therefore signals a large Ki. By AUC(0-inf) is commonly meant total exposure, with the tail of the curve extrapolated. For orientation: clearance means the volume of plasma or blood freed of the substance per unit of time. The low end stands for inefficient removal, the high end for efficient removal. Broadly, the bioavailability is the share of a dose that reaches the circulation, judged against a reference dose that is usually intravenous. A lower bioavailability goes with poor availability. For orientation: Km means the concentration of substrate that gives half-maximal velocity. The Vmax is the top rate of the reaction or transport when substrate is in excess.

Series [1] is described as follows: Plasma protein binding in mouse at 20 uM by equilibrium dialysis method. Conditions: read-out: PPB (converted). The format is ADME, cell-free. In a few lines: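 Equilibrium dialysis uses 5K MWCO membranes on a rotator at 37°C under 10% CO2. Thawed mouse plasma is adjusted to pH 7.4, and each analyte is tested at 20 µM; n = 3.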
Series [2] can be described thus: Partial substrate inhibition in mouse lung S9 fractions treated with trans-resveratrol preincubated for 3 mins followed by PAPS addition measured after 60 mins by Eadie-Hofstee plot analysis. The format is ADME. The gist of the method:
(§1)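 Sulfation uses pooled lung S9 (mouse 1 mg/ml, human 0.5 mg/ml final) with substrate at 0.01 µM–5 mM in 2% HP-β-CD, 5 mM MgCl2 and 10 mM potassium phosphate pH 6.5 at 37°C. After 3 min preincubation, 1 mM PAPS is added for 60 min, and the reaction is stopped with ascorbic acid and cold methanol. Triplicates are run, with a control lacking PAPS. Kinetics are fitted by nonlinear regression (partial substrate inhibition) after Eadie-Hofstee inspection.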

The nature of series [3]: Partial substrate inhibition in human lung S9 fractions treated with trans-resveratrol preincubated for 3 mins followed by PAPS addition measured after 60 mins by Eadie-Hofstee plot analysis. The format is ADME. In a few lines: as §1
A short description of series [4]: Partial substrate inhibition in mouse lung S9 fractions treated with trans-resveratrol preincubated for 3 mins followed by UDPGA addition measured after 60 mins by Eadie-Hofstee plot analysis. The class given is ADME. The gist of the method:
(§2)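 Pooled mouse lung S9 (0.5 mg/ml final) is incubated with substrate at 0.01 µM–5 mM in 2% final HP-β-CD, alamethicin 10 µg/ml, 5 mM MgCl2 and Tris-HCl 100 mM pH 7.4 at 37°C. The reaction is started with 5 mM UDPGA and stopped at 60 min with ascorbic acid and cold methanol. Triplicates are run, with a control lacking UDPGA. Data are screened on Eadie-Hofstee plots and fitted by nonlinear regression to a partial substrate inhibition model.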

The nature of series [5]: Drug level in human lung microsomes treated with trans-resveratrol at 0.5 mM measured at 60 mins. The class given is ADME. The note with it: 1 h, 500 µM. The gist of the method:
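Pooled human lung microsomes at 0.1, 0.5 and 2.5 mg/ml final, with 0.5 mM substrate in 2% final HP-β-CD, are incubated with UDPGA cofactor for 60 min. Glucuronide is quantified by LC-MS/MS, with an LOQ of 10 ng/ml.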

The nature of series [6]: AUC (0 to infinity) in C57BL/6 mouse at 15 mg/kg, iv. The format is ADME, organism-based. Set-up: time infinity, dose 15 mg/kg, route intravenous. Conditions: plasma. The gist of the method:
(§3)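 Male C57BL/6 mice, 20–25 g, given a single IV dose of 15 mg/kg in 20% HP-β-CD in saline. Blood (20 µl) is drawn serially through a carotid artery cannula at 2.5–600 min, and plasma is assayed by LC-MS/MS. Noncompartmental analysis gives AUC by the linear trapezoidal rule, CL = dose/AUC0-inf, Vss = CL × MRT0-inf and t1/2 = 0.693/λ; n = 5.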

The nature of series [7]: Clearance in C57BL/6 mouse at 15 mg/kg, iv. Conditions: in vivo. Set-up: dose 15 mg/kg, route intravenous. The format is ADME, organism-based. The gist of the method:
as §3

Series [8] in a line: Volume of distribution at steady state in C57BL/6 mouse at 15 mg/kg, iv. The format is ADME, organism-based. Conditions: in vivo, read-out: Vdss. Details: dose 15 mg/kg, route intravenous. In a few lines:
as §3

Series [9] is described as follows: Terminal half life in C57BL/6 mouse at 15 mg/kg, iv. The class given is ADME, organism-based. Details: dose 15 mg/kg, route intravenous. The note with it: in vivo, read-out: beta t1/2. The gist of the method: as §3
Series [10] can be described thus: Bioavailability in C57BL/6 mouse at 15 mg/kg, iv. The class given is ADME, organism-based. The note with it: in vivo.
Series [11] is described as follows: Drug metabolism in mouse lung S9 fractions assessed as trans-resveratrol-3-O-glucuronide formation preincubated for 3 mins followed by UDPGA addition measured after 60 mins by Eadie-Hofstee plot analysis. The format is ADME, tissue-based. Conditions: s9, 1 h. The gist of the method: as §2
A short description of series [12]: Drug metabolism in mouse lung S9 fractions assessed as trans-resveratrol-3-sulfate formation preincubated for 3 mins followed by PAPS addition measured after 60 mins by Eadie-Hofstee plot analysis. The class given is ADME, tissue-based. Conditions: s9, 1 h. In a few lines: as §1
Series [13] can be described thus: Drug metabolism in human lung S9 fractions assessed as trans-resveratrol-3-sulfate formation preincubated for 3 mins followed by PAPS addition measured after 60 mins by Eadie-Hofstee plot analysis. The format is ADME, tissue-based. Conditions: s9, 1 h. In a few lines: as §1

As for `O=S(=O)(O)Oc1cc(O)cc(/C=C/c2ccc(O)cc2)c1`, in [1], the fraction unbound at 20 µM was 0.128. Besides, the figures for the pKi in series [2] and in series [3] were 2.69 and 1.63, respectively.

`O=C(O)[C@H]1O[C@@H](Oc2cc(O)cc(/C=C/c3ccc(O)cc3)c2)[C@H](O)[C@@H](O)[C@@H]1O`: in series [1], the fraction unbound at 20 µM is 0.333. The negative-log Ki (pKi) in series [4] was 2.18. The Drug metabolism in series [5] was less than 10 ng/mL.

`Oc1ccc(/C=C/c2cc(O)cc(O)c2)cc1` [RESVERATROL]: the fraction unbound at 20 µM in series [1] was 0.0805. This molecule also gave an AUC(0-inf) in [6] of 4.92 µM·h. Moreover, the clearance in series [7] came to 280 mL/min/kg. Moreover, the Vd in series [8] was determined as 34.9 L/kg. For the same molecule, in series [9], the half-life worked out at 1.69 h. The bioavailability in [10] came out at 49.9%. In addition, the Km was found to be 7.34 µM in series [11], 2.69 µM in series [12] and 4.45 µM in [13]. The maximal velocity (Vmax) was determined as 324.4 pmol/min/mg in [11], 7.05 pmol/min/mg in series [12] and 16.15 pmol/min/mg in [13].
